pEC50: −log10 of the molar value.
Tests used:
Format in all cases: functional
Mus musculus [1] = assay: Median survival of treated/ control animals (%T/C) was determined by in vivo antitumor activity against the B16 melanoma cell line at a dose of 15 mg/kg administered intraperitoneally on day 5; settings: route intraperitoneal
Procedure, shortened: (§1)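 Murine B16 melanoma implanted intraperitoneally in mice. Drug given intraperitoneally on days 5, 9 and 13 after implantation, with dose expressed as doxorubicin equivalents. Read-out is %T/C, the median survival of treated animals over that of untreated controls.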

Mus musculus [2] = assay: Median survival of treated/ control animals (%T/C) was determined by in vivo antitumor activity against the B16 melanoma cell line at a dose of 60 mg/kg administered intraperitoneally on day 5; settings: route intraperitoneal; procedure, shortened: as §1
Mus musculus [3] = assay: Median survival of treated/ control animals (%T/C) was determined by in vivo antitumor activity against the B16 melanoma cell line at a dose of 30 mg/kg administered intraperitoneally on day 5; settings: route intraperitoneal; procedure, shortened: as §1
Mus musculus [4] = assay: Median survival of treated/ control animals (%T/C) was determined by in vivo antitumor activity against the B16 melanoma cell line at a dose of 5 mg/kg administered intraperitoneally on day 5; settings: route intraperitoneal; procedure, shortened: as §1
Gallus gallus [5] = species on record: Gallus gallus; assay: Inhibitory activity against the [3H]thymidine incorporation into DNA of Rous Sarcoma virus transformed chicken embryo fibroblasts at 24 hr of treatment; settings: read-out: ED50 (the source's name)
Gallus gallus [6] = species on record: Gallus gallus; assay: Inhibitory activity against the [3H]thymidine incorporation into DNA of Rous Sarcoma virus transformed chicken embryo fibroblasts at 5 hr of treatment; settings: read-out: ED50 (the source's name)
Gallus gallus [7] = species on record: Gallus gallus; assay: Inhibitory activity against the [3H]thymidine incorporation into DNA of normal chicken embryo fibroblasts at 24 hr of treatment; settings: read-out: ED50 (the source's name)
Gallus gallus [8] = species on record: Gallus gallus; assay: Inhibitory activity against the [3H]-thymidine incorporation into DNA of normal chicken embryo fibroblasts at 5 hr of treatment; settings: read-out: ED50 (the source's name)
Mus musculus [9] = assay: Median survival of treated/ control animals (%T/C) was determined by in vivo antitumor activity against the B16 melanoma cell line at a dose of 12 mg/kg administered intraperitoneally on day 5; settings: route intraperitoneal; procedure, shortened: as §1
Mus musculus [10] = assay: Median survival of treated/ control animals (%T/C) was determined by in vivo antitumor activity against the B16 melanoma cell line at a dose of 6 mg/kg administered intraperitoneally on day 5; settings: route intraperitoneal; procedure, shortened: as §1
Mus musculus [11] = assay: Median survival of treated/ control animals (%T/C) was determined by in vivo antitumor activity against the B16 melanoma cell line at a dose of 9 mg/kg administered intraperitoneally on day 5; settings: route intraperitoneal; procedure, shortened: as §1
Mus musculus [12] = assay: Median survival of treated/ control animals (%T/C) was determined by in vivo antitumor activity against the B16 melanoma cell line at a dose of 3 mg/kg administered intraperitoneally on day 5; settings: route intraperitoneal; procedure, shortened: as §1
Mus musculus [13] = assay: Median survival of treated/ control animals (%T/C) was determined by in vivo antitumor activity against the B16 melanoma cell line at a dose of 1 mg/kg administered intraperitoneally on day 5; settings: route intraperitoneal; procedure, shortened: as §1
[14] = Degree of improvement in the selective cytotoxicity of the prodrug (drug 10) to that of the parent drug (drug 1) at 24 hr of treatment; Value is measured as 6.8 times
[15] = Degree of improvement in the selective cytotoxicity of the prodrug (drug 10) to that of the parent drug (drug 1) at 5 hr of treatment; Value is measured as 5.8 times
[16] = Selectivity index between the ED50 value for normal cells to that of transformed chicken embryo fibroblast cells at 24 hr of treatment
[17] = Selectivity index between the ED50 value for normal cells to that of transformed chicken embryo fibroblast cells at 5 hr of treatment
Mus musculus [18] = assay: Median survival of treated/ control animals (%T/C) was determined by in vivo antitumor activity against the B16 melanoma cell line at a dose of 75 mg/kg administered intraperitoneally on day 5; settings: route intraperitoneal; procedure, shortened: as §1
Mus musculus [19] = assay: Median survival of treated/ control animals (%T/C) was determined by in vivo antitumor activity against the B16 melanoma cell line at a dose of 45 mg/kg administered intraperitoneally on day 5; settings: route intraperitoneal; procedure, shortened: as §1

Q: What does the source list for `COc1cccc2c1C(=O)c1c(O)c3c(c(O)c1C2=O)C[C@@](O)(C(=O)CO)C[C@@H]3OC1CC(NC(=O)[C@H](CCCCN)NC(=O)[C@H](CC(C)C)NC(=O)[C@@H](NC(=O)OC(C)(C)C)C(C)C)C(O)C(C)O1.Cl` (stereo partly specified)?
A: T/C (Mus musculus [1]): 100%; T/C (Mus musculus [2]): 100%; T/C (Mus musculus [3]): 110%; T/C (Mus musculus [4]): 105%

Q: With `COc1cccc2c1C(=O)c1c(O)c3c(c(O)c1C2=O)C[C@@](O)(C(=O)CO)C[C@@H]3O[C@H]1C[C@H](N)[C@H](O)[C@H](C)O1` [DOXORUBICIN] as the compound, how does the pEC50 (Gallus gallus [5]) read?
A: 6.74

Q: And the pEC50 (Gallus gallus [6])?
A: 5.60

Q: And the pEC50 (Gallus gallus [7])?
A: 7.00

Q: And the pEC50 (Gallus gallus [8])?
A: 6.05

Q: And the T/C (Mus musculus [9])?
A: 68%

Q: What about the T/C (Mus musculus [10]) of the same compound?
A: 158%

Q: And the T/C (Mus musculus [11])?
A: 90%

Q: And the T/C (Mus musculus [12])?
A: 137%

Q: And the T/C (Mus musculus [13])?
A: 111%

Q: What about the Improvement [14] of the same compound?
A: 6.8

Q: And the Improvement [15]?
A: 5.8

Q: What about the Selectivity index [16] of the same compound?
A: 0.56

Q: What about the Selectivity index [17] of the same compound?
A: 0.36

Q: With `COc1cccc2c1C(=O)c1c(O)c3c(c(O)c1C2=O)C[C@@](O)(C(=O)CO)C[C@@H]3OC1CC(NC(=O)[C@H](CCCCN)NC(=O)[C@H](CC(C)C)NC(=O)[C@H](N)C(C)C)C(O)C(C)O1` (stereo partly specified) as the compound, how does the pEC50 (Gallus gallus [5]) read?
A: 6.10

Q: And the pEC50 (Gallus gallus [6])?
A: 4.59

Q: And the pEC50 (Gallus gallus [7])?
A: 5.52

Q: What about the pEC50 (Gallus gallus [8]) of the same compound?
A: 4.27

Q: And the T/C (Mus musculus [1])?
A: 103%

Q: What about the T/C (Mus musculus [2]) of the same compound?
A: 113%

Q: What about the T/C (Mus musculus [18]) of the same compound?
A: 121%

Q: And the T/C (Mus musculus [3])?
A: 97%

Q: What about the T/C (Mus musculus [19]) of the same compound?
A: 105%

Q: And the T/C (Mus musculus [4])?
A: 105%

Q: And the Improvement [14]?
A: 6.8

Q: And the Improvement [15]?
A: 5.8

Q: What about the Selectivity index [16] of the same compound?
A: 3.8

Q: And the Selectivity index [17]?
A: 2.1

— ChEMBL document CHEMBL1122296, “Plasmin-activated prodrugs for cancer chemotherapy. 2. Synthesis and biological activity of peptidyl derivatives of doxorubicin” (1983)
